RORA act = activators of orphan receptor RORA, primary screen, cell-based, luminescence | activation, % at 10 µM | CHO-K1 Gal4-RORA LBD luciferase reporter; percent increase over mock-subtracted basal signal | 65,000 tested, 1.5% active | AID 560, 2006;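 active = activation above the mean of all tested compounds plus 3 SD, cut at about 49% in these data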;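 note: 0% = DMSO-treated RORA cells and 100% = added signal equal to DMSO minus mock-transfected cells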
SF1 activator = activators of human SF-1, primary screen, cell-based, CHO-K1, Gal4-SF-1 LBD, luciferase luminescence; CHO-K1 Gal4-SF-1 LBD luciferase reporter; % increase over DMSO SF-1-specific signal; Steroidogenic factor 1 (Homo sapiens), Q13285; activation, % at 10 µM; 65,000 tested, 1.9% active;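 active = activation above the mean activation of all tested compounds plus 3 SD, cut at about 50% in these data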
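Compound – one dose, 10 µM compound, 1% DMSO · Test system – transient Gal4-SF-1 LBD reporter, CHO-K1 · Input – 4,000 cells in each well · Read-out basis – percent activation relative to DMSO median and mock-transfected background · Replicates – single measurement per compound · Technique – steady-glow luciferase luminescence, read after 15 min reagent incubation · Timing – 20 h compound treatment, 37 °C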
MT1-MMP txn act = MT1-MMP promoter reporter activation – cell-based, luciferase luminescence, primary screen; activation factor at 10 µM; 86,000 tested, 0.16% active; AID 750, 2007; HT1080 MT1-MMP promoter luciferase reporter, overnight; stronger effect = higher value;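 active = activation factor of at least 2 for MT1-MMP transcription at 10 µM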
JNK3 inh = JNK3 kinase activity inhibitors, primary screen, biochemical, human, purified enzyme; 60,000 tested, 0.61% active; AID 746, 2007; inhibition, % at 8 µM; HTS; in the data active = inhibition above about 17%;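 note: 0% = DMSO and 100% = reference inhibitor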
Target sequence (P53779 whole entry, looked up): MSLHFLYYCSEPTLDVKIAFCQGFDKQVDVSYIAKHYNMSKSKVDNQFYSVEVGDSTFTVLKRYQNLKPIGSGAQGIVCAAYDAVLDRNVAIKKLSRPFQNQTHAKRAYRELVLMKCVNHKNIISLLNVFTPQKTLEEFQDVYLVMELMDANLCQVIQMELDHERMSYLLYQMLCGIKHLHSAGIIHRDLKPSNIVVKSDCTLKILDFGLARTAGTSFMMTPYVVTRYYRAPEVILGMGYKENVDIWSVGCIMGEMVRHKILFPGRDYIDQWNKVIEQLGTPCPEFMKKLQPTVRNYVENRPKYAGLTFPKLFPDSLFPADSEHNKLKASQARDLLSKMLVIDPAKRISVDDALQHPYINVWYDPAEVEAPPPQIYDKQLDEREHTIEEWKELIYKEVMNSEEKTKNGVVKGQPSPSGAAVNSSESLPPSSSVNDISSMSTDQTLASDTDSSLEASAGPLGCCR
* hit, by the source's call; . = not tested or not shown. The list is not random: actives were taken first. Their share in the collection is about 2.3%.

SMILES | RORA act | SF1 activator | MT1-MMP txn act | JNK3 inh
CN(Cc1cccs1)C(=O)COc1ccc(-c2nnco2)cc1 | -1.9 | 0.2 | 1 | 1.8
O=C(CCn1cccc1)NCc1ccc(Cl)cc1 | -12.1 | 6.7 | 1 | 2.5
CCCn1nnc(NC(=O)c2cccc(OCC)c2)n1 | 51.5* | 66.2* | 1.3 | 5.1
O=C(C1=COCCO1)N1CCN(C(c2ccccc2)c2ccccc2)CC1 | -24.1 | -10.4 | 1.3 | -4.1
Cc1ccc2nc3ccc(N4CCCC4)nn3c(=O)c2c1 | 53.6* | 45.8 | 1.4 | 6.0
COC1(OC)N=C(N)C2(C#N)C(c3ccc4c(c3)OCO4)C12C#N (stereo not drawn) | -9.2 | 4.1 | 0.8 | 19.9*
CCOc1ccc(-c2nc(N)ncc2-c2ccccc2)c(O)c1 | 12.5 | -29.0 | 1.1 | 50.7*
Cc1ccc(CNC(=O)CN(Cc2ccccc2)S(C)(=O)=O)cc1 | . | . | 1.2 | .
COc1cccc(NC(=O)c2ccco2)c1 | 54.2* | 26.6 | 1.5 | 2.6
Cc1nn(-c2ccccc2)c2sc(C(=O)O)cc12 | -6.6 | -7.5 | 1.1 | .
Cc1ccc(/C(N)=N/OC(=O)c2ccco2)cc1 | . | . | 1.4 | .
COc1cccc(NC(=O)c2nnn(CCc3ccccc3)c2N)c1 | 53.1* | 83.8* | 1.4 | 5.6
Cc1ccc(C(=O)CSc2ccccn2)cc1 | 34.3 | 83.9* | 1.2 | -7.1
COc1cc(SC)ccc1C(=O)Nc1ccccc1C#N | 25.6 | 59.6* | 1.6 | -8.8
CN1CCN(C2OC(=O)c3ccccc32)CC1 (stereo not drawn) | . | . | 1.1 | .
CCCCC(=O)Nc1ccccc1C(=O)N1CCOCC1 | . | . | 1.2 | .
CCOc1ccc(NC(=O)CN(c2ccc(OC)cc2)S(C)(=O)=O)cc1 | 76.6* | 25.8 | 1.6 | 6.4
COc1ccc2oc(C(=O)C3CC3)c(N)c2c1 | 68.4* | 74.0* | 1.5 | -11.3
COC(=O)[C@@]1(Cc2ccccc2)[C@H]2c3cc(C(=O)N(C)C)n(CCO)c3C[C@H]2CN1C(=O)c1ccccc1 | . | . | 1.1 | .
CC(C)(C)NC(=O)Nc1ccc2nccnc2c1 | 89.5* | 48.9 | 1.3 | 8.3
CCn1nnc(NC(=O)c2cccc(-c3cc4ccccc4oc3=O)c2)n1 | 20.0 | 54.7* | 1.6 | 12.8
COC(=O)c1ccc(-c2nc3ccc(C)cc3o2)cc1 | 68.2* | 45.6 | 0.6 | -4.2
CC(C)(C)c1ccc(C(=O)N2CCC(C(=O)NCc3ccncc3)CC2)cc1 | 59.6* | 24.8 | 1 | -1.4
CC(C)c1cccc2nc3c(c([Si](C)(C)C(C)(C)C)c12)Cn1c-3cccc1=O | . | . | 1.1 | .
CCOc1ccc(NS(=O)(=O)c2ccc(NS(C)(=O)=O)cc2)cc1 | -21.4 | -12.9 | 1.1 | -2.0
SMILES | RORA act | SF1 activator | MT1-MMP txn act | JNK3 inh
C/C(N)=C(/C#N)C(=O)CSc1nnc(-c2ccc(OC(F)F)cc2)o1 | 39.8 | 63.0* | 1.5 | -3.1
O=C(C1CCCO1)N1CCC(O)(c2ccccc2)CC1 (stereo not drawn) | 1.3 | 10.0 | 1.1 | 5.3
c1ccc(Cc2nnc(-c3ccccc3)o2)cc1 | 50.5* | 44.9 | 1.3 | -1.8
Clc1cc(Cl)c2nc(N3CCCCC3)sc2c1 | 24.3 | 60.6* | 2.1* | 2.4
O=C(NC(NC(=O)c1ccccc1)c1ccccc1)c1ccccc1 | . | . | 1.1 | .
CCCNS(=O)(=O)c1ccc(OCC(=O)N2CCOCC2)cc1 | . | . | 1.3 | .
COC(=O)c1sc2cnccc2c1N | -14.1 | 11.8 | 1.3 | 2.6
Cc1ccc(N=C2C(=S)N(c3ccc(C)cc3)C(=N)N2/N=C/c2ccc(Cl)cc2)cc1 | . | . | 1.4 | .
Nc1ccc(-c2cc(N)n(-c3ccccc3)n2)cc1 | 7.4 | 0.0 | 1.5 | -4.8
Cc1cc2ncc(-c3ccc(Cl)cc3)c(N)n2n1 | 34.6 | 55.4* | 1.4 | 10.5
COC(=O)[C@@]1(Cc2ccccc2)[C@H]2c3cc(C(=O)N4CCCC4)n(Cc4ccc(C(F)(F)F)nc4)c3C[C@H]2CN1C(=O)c1ccccc1 | . | . | 1.1 | .
Cc1ccc(C(C(=O)NC(C)(C)C)N(Cc2ccco2)C(=O)CCC(=O)Nc2nccs2)cc1 (stereo not drawn) | . | . | 1.3 | .
CC1(CC(=O)O)SC(=O)NC1=O (stereo not drawn) | -15.0 | 11.6 | 1.1 | 3.7
CCOC(=O)N1CCN(C(=O)c2cnn(-c3ccccc3)c2NC(=O)c2ccccc2F)CC1 | -8.3 | -2.9 | 1 | -3.7
C=C1C(=O)C=C2CN(C(=O)c3ccccc3)[C@@](Cc3ccc(OC)cc3)(C(=O)OC)[C@@H]12 | . | . | 1.1 | .
